Test results as given in ChEMBL document CHEMBL2331269, “Design and synthesis of amphiphilic xanthone-based, membrane-targeting antimicrobials with improved membrane selectivity” (J Med Chem, 2013).
≈ marks a conversion by molar mass, not a printed value. Calls of active or inactive are those of the source. The calls are words filed in the database; no cut-off is given here.

Columns and labels:
Staphylococcus aureus [1] = assay: Antibacterial activity against vancomycin-intermediate resistant Staphylococcus aureus 10:DB6506 after 20 to 22 hrs by multipassage resistance selection method; assay type: functional, organism-based
Staphylococcus aureus [2] = assay: Antibacterial activity against methicillin-resistant Staphylococcus aureus DB57964/04 after 20 to 22 hrs by CLSI broth macro-dilution method; assay type: functional
Staphylococcus aureus [3] = assay: Antimicrobial activity against Staphylococcus aureus DM4001 assessed as morphological changes by scanning electron microscopy relative to control; assay type: functional, organism-based
Mus musculus [4] = assay: Toxicity against wild type C57BL6 mouse at 25 mg/kg, iv after 24 hrs; assay type: organism-based; set-up: dose 25 mg/kg, route intravenous; conditions: in vivo
How it was run: (§1)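 Mice received a single bolus injection, 25 mg/kg intravenous or 50 mg/kg intraperitoneal, with survival recorded at 24 h; 2 animals per route.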

[5] = Selectivity index, ratio of HC50 for rabbit erythrocyte to MIC99 for methicillin-resistant Staphylococcus aureus DM09808R; assay type: functional
Enterococcus faecalis [6] = assay: Antibacterial activity against Enterococcus faecalis ATCC 29212 after 20 to 22 hrs by CLSI broth macro-dilution method; assay type: functional
Staphylococcus aureus [7] = assay: Antibacterial activity against methicillin-resistant Staphylococcus aureus DR68004 obtained from blood isolate after 20 to 22 hrs by CLSI broth macro-dilution method; assay type: functional
[8] = Hemolytic activity against rabbit erythrocytes after 60 mins by spectrophotometric analysis; assay type: ADME, cell-based, Oryctolagus cuniculus, Erythrocyte
Staphylococcus aureus [9] = assay: Antibacterial activity against vancomycin-intermediate resistant Staphylococcus aureus 10:DB6506 after 20 to 22 hrs by CLSI broth macro-dilution method; assay type: functional
Staphylococcus aureus [10] = assay: Antibacterial activity against methicillin-resistant Staphylococcus aureus DM21455 assessed as reduction in viable count at 2 X MIC after 5 mins by surface-spread plate method relative to control; assay type: functional
[11] = Selectivity index, ratio of HC50 for rabbit erythrocyte to MIC99 for Staphylococcus aureus ATCC 6538P; assay type: functional
[12] = Selectivity index, ratio of HC50 for rabbit erythrocyte to MIC99 for Staphylococcus aureus ATCC 29737; assay type: functional
Staphylococcus aureus [13] = assay: Antibacterial activity against methicillin-resistant Staphylococcus aureus DM21455 assessed as reduction in viable count at 4 X MIC after 10 mins by surface-spread plate method relative to control; assay type: functional
[14] = Selectivity ratio of HC50 for rabbit erythrocyte to MIC99 for methicillin-resistant Staphylococcus aureus clinical isolate DM21455; assay type: functional
[15] = Selectivity index, ratio of HC50 for rabbit erythrocyte to MIC99 for methicillin-resistant Staphylococcus aureus DB57964/04; assay type: functional
Staphylococcus aureus [16] = assay: Antimicrobial activity against in Staphylococcus aureus assessed as disruption of bacterial membrane at 10 uM by fluorescence microscopy; assay type: functional, organism-based
How it was run: (§2)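 S. aureus DM4001 treated with 10 μM agent and incubated with the membrane-impermeant nucleic-acid dye SYTOX Green. Permeabilization was read as increased fluorescence intensity and confirmed by fluorescence microscopy counting green-stained cells.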

[17] = Selectivity index, ratio of HC50 for rabbit erythrocyte to MIC99 for methicillin-resistant Staphylococcus aureus DR68004; assay type: functional
Staphylococcus aureus [18] = assay: Antibacterial activity against methicillin-resistant Staphylococcus aureus DM21455 assessed as reduction in viable count after 5 to 10 mins by surface-spread plate method; assay type: functional, organism-based
Staphylococcus aureus [19] = assay: Antibacterial activity against methicillin-resistant Staphylococcus aureus ATCC […] after 20 to 22 hrs by CLSI broth macro-dilution method; assay type: functional
Staphylococcus aureus [20] = assay: Antibacterial activity against Staphylococcus aureus ATCC 29213 after 20 to 22 hrs by CLSI broth macro-dilution method; assay type: functional
[21] = Toxicity against New Zealand White rabbit corneal epithelium assessed as effect on wound closure at 50 ug/ml by Slit lamp photography relative to control; assay type: tissue-based, Oryctolagus cuniculus, Cornea; conditions: in vivo
How it was run: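 A 5 mm corneal epithelial abrasion was made with a sterile trephine and the epithelium removed with a mini blade. Eyes were treated with saline, vancomycin 50 μg/mL, or agent 50 μg/mL. Wound closure was tracked over time from fluorescein-stained photographs of defect size.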

[22] = Selectivity ratio of HC50 for rabbit erythrocyte to MIC99 for Staphylococcus aureus ATCC 29213; assay type: functional
[23] = Selectivity index, ratio of HC50 for rabbit erythrocyte to MIC99 for Streptococcus faecium ATCC 10541; assay type: functional
[24] = Selectivity index, ratio of HC50 for rabbit erythrocyte to MIC99 for methicillin-resistant Staphylococcus aureus DR42412; assay type: functional
Enterococcus faecium = assay: Antibacterial activity against Streptococcus faecium ATCC 10541 after 20 to 22 hrs by CLSI broth macro-dilution method; assay type: functional
Staphylococcus aureus [25] = assay: Antimicrobial activity against Staphylococcus aureus DM4001 assessed as depolarization of bacterial membrane at 12.5 ug/ml by DiSC3-5-based cytoplasmic membrane depolarization assay; assay type: functional, organism-based
How it was run: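 Clinical S. aureus DM4001 was loaded with the membrane-potential dye DiSC3-5, which self-quenches in polarized membranes. Agent added at 12.5 μg/mL. Depolarization was read as the rise in fluorescence intensity (counts per second) over time.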

Pseudomonas aeruginosa = assay: Antibacterial activity against Pseudomonas aeruginosa ATCC 27853 after 20 to 22 hrs by CLSI broth macro-dilution method; assay type: functional
[26] = Selectivity index, ratio of HC50 for rabbit erythrocyte to MIC99 for methicillin-resistant Staphylococcus aureus DM21595; assay type: functional
Staphylococcus aureus [27] = assay: Antibacterial activity against methicillin-resistant Staphylococcus aureus DM21455 assessed as log reduction in CFU at 0.5 X MIC to 1 X MIC after 2 hrs by surface-spread plate method relative to control; assay type: functional
Staphylococcus aureus [28] = assay: Antibacterial activity against methicillin-resistant Staphylococcus aureus clinical isolate DM21455 after 20 to 22 hrs by CLSI broth macro-dilution method; assay type: functional
Staphylococcus aureus [29] = assay: Antibacterial activity against methicillin-resistant Staphylococcus aureus DM21455 after 20 to 22 hrs by multipassage resistance selection method; assay type: functional, organism-based
[30] = Selectivity index, ratio of HC50 for rabbit erythrocyte to MIC99 for methicillin-resistant Staphylococcus aureus ATCC 700669; assay type: functional
[31] = Selectivity index, ratio of HC50 for rabbit erythrocyte to MIC99 for […] ATCC 12228; assay type: functional
Staphylococcus aureus [32] = assay: Antimicrobial activity against Staphylococcus aureus assessed as disruption of bacterial membrane at 10 uM by SYTOX green uptake assay; assay type: functional, organism-based; how it was run: as §2
Staphylococcus aureus [33] = assay: Antibacterial activity against Staphylococcus aureus ATCC 700699 at 4 X MIC after 20 to 22 hrs; assay type: functional, organism-based
Staphylococcus aureus [34] = assay: Antibacterial activity against methicillin-resistant Staphylococcus aureus DM21595 obtained from wound isolate after 20 to 22 hrs by CLSI broth macro-dilution method; assay type: functional
Enterococcus faecalis [35] = assay: Antibacterial activity against Enterococcus faecalis ATCC 29212 after 20 to 22 hrs by multipassage resistance selection method; assay type: functional, organism-based
[36] = Selectivity index, ratio of HC50 for rabbit erythrocyte to MIC99 for Enterococcus faecalis ATCC 29212; assay type: functional
Staphylococcus aureus [37] = assay: Antibacterial activity against methicillin-resistant Staphylococcus aureus DM09808R obtained from eye isolate after 20 to 22 hrs by CLSI broth macro-dilution method; assay type: functional
Klebsiella pneumoniae = assay: Antibacterial activity against Klebsiella pneumoniae ATCC 10031 after 20 to 22 hrs by CLSI broth macro-dilution method; assay type: functional
Mus musculus [38] = assay: Toxicity against wild type C57BL6 mouse assessed as corneal opacity at 400 ug/ml administered topically 5 times a day by Slit lamp photography; assay type: organism-based, Cornea; conditions: in vivo, topical_or_ocular
How it was run: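 Mouse eyes given topical drops five times per day at 400 μg/mL; cornea examined by slit lamp photography for clinical signs of toxicity and corneal opacity.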

Staphylococcus aureus [39] = assay: Antibacterial activity against methicillin-resistant Staphylococcus aureus DR42412 obtained from sputum isolate after 20 to 22 hrs by CLSI broth macro-dilution method; assay type: functional
[40] = Selectivity index, ratio of HC50 for rabbit erythrocyte to MIC99 for Staphylococcus aureus 10:DB6506; assay type: functional
Mus musculus [41] = assay: Toxicity against wild type C57BL6 mouse at 50 mg/kg, ip after 24 hrs; assay type: organism-based; set-up: dose 50 mg/kg, route intraperitoneal; conditions: in vivo; how it was run: as §1
[42] = Dissociation constant, pKa of the compound; assay type: physicochemical
Staphylococcus aureus [43] = assay: Antibacterial activity against Staphylococcus aureus ATCC 6538 after 20 to 22 hrs by CLSI broth macro-dilution method; assay type: functional
[44] = test system: Staphylococcus epidermidis; assay: Antibacterial activity against Staphylococcus epidermidis ATCC 12228 after 20 to 22 hrs by CLSI broth macro-dilution method
Staphylococcus aureus [45] = assay: Antibacterial activity against Staphylococcus aureus ATCC 29737 after 20 to 22 hrs by CLSI broth macro-dilution method; assay type: functional
[46] = Partition coefficient, log P of the compound by HPLC analysis; assay type: physicochemical; conditions: octanol/water; read-out: logP
How it was run: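 Partition coefficient measured by HPLC following OECD guidelines for the testing of chemicals.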

[47] = Selectivity index, ratio of HC50 for rabbit erythrocyte to MIC99 for Staphylococcus aureus ATCC 6538; assay type: functional
Staphylococcus aureus [48] = assay: Antibacterial activity against Staphylococcus aureus ATCC 6538P after 20 to 22 hrs by CLSI broth macro-dilution method; assay type: functional

Compound: CCN(CC)CCCCOc1cc2oc3cc(OCCCCN(CC)CC)c(OC)c(CC=C(C)C)c3c(=O)c2c(O)c1CC=C(C)C
- Activity (Staphylococcus aureus [1]): Active
- MIC (Staphylococcus aureus [2]): 0.78 µg/mL (≈ 1.17 µM)
- Activity (Staphylococcus aureus [3]): Active
- Activity (Mus musculus [4]): Non-toxic
- Selectivity Index [5]: 12.6
- MIC (Enterococcus faecalis [6]): 0.78 µg/mL (≈ 1.17 µM)
- MIC (Staphylococcus aureus [7]): 1.56 µg/mL (≈ 2.35 µM)
- HC50 at 1 h [8]: 19.6 µM
- MIC (Staphylococcus aureus [9]): 0.78 µg/mL (≈ 1.17 µM)
- Activity (Staphylococcus aureus [10]): 99.9%
- Selectivity Index [11]: 25.1
- Selectivity Index [12]: 12.6
- Activity (Staphylococcus aureus [13]): 99.9%
- Selectivity ratio [14]: 50.3
- Selectivity Index [15]: 25.1
- Activity (Staphylococcus aureus [16]): Active
- Selectivity Index [17]: 12.6
- Activity (Staphylococcus aureus [18]): Dose-dependent effect
- MIC (Staphylococcus aureus [19]): 0.095 µg/mL (≈ 0.143 µM)
- MIC99 (Staphylococcus aureus [20]): 0.39 µg/mL (≈ 0.587 µM)
- Activity [21]: Non-toxic
- Selectivity ratio [22]: 50.3
- Selectivity Index [23]: 100.5
- Selectivity Index [24]: 50.3
- MIC (Enterococcus faecium): 0.195 µg/mL (≈ 0.293 µM)
- Activity (Staphylococcus aureus [25]): Active
- MIC (Pseudomonas aeruginosa): 50 µg/mL (≈ 75.2 µM)
- Selectivity Index [26]: 50.3
- FC (Staphylococcus aureus [27]): 3
- MIC99 (Staphylococcus aureus [28]): 0.39 µg/mL (≈ 0.587 µM)
- Activity (Staphylococcus aureus [29]): Active
- Selectivity Index [30]: 206.3
- Selectivity Index [31]: 25.1
- Activity (Staphylococcus aureus [32]): Active
- Activity (Staphylococcus aureus [33]): Active
- MIC (Staphylococcus aureus [34]): 0.39 µg/mL (≈ 0.587 µM)
- Activity (Enterococcus faecalis [35]): Active
- Selectivity Index [36]: 25.1
- MIC (Staphylococcus aureus [37]): 1.56 µg/mL (≈ 2.35 µM)
- MIC (Klebsiella pneumoniae): 40 µg/mL (≈ 60.2 µM)
- Activity (Mus musculus [38]): Non-toxic
- MIC (Staphylococcus aureus [39]): 0.39 µg/mL (≈ 0.587 µM)
- Selectivity Index [40]: 25.1
- Activity (Mus musculus [41]): Non-toxic
- pKa [42]: 11
- MIC (Staphylococcus aureus [43]): 1.56 µg/mL (≈ 2.35 µM)
- MIC [44]: 0.78 µg/mL (≈ 1.17 µM)
- MIC (Staphylococcus aureus [45]): 1.56 µg/mL (≈ 2.35 µM)
- logP [46]: 6.72
- Selectivity Index [47]: 12.6
- MIC (Staphylococcus aureus [48]): 0.78 µg/mL (≈ 1.17 µM)
